Experimental findings from ChEMBL document CHEMBL4219197, “Synthesis, biological evaluation and SAR of naftopidil-based arylpiperazine derivatives” (Bioorg Med Chem Lett, 2018) are described below.

Test [1] is described as follows: Cytotoxicity against human WPMY-1 cells assessed as growth inhibition after 24 hrs by CCK8 assay. The format is cell-based. The following applies: WPMY-1, 24 h. A digest of the protocol:
(§1)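 Cells (PC-3, LNCaP, DU145, normal prostate […] WPMY-1) exposed 24 h to escalating concentrations; viability by CCK-8 read-out as percent of control; IC50 derived.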
In general terms: Formazan colour is commonly taken as a measure of viable cells.

Test [2] addresses T1, Alpha-1D adrenergic receptor (Homo sapiens, UniProt P25100).
T1 sequence (P25100 whole entry): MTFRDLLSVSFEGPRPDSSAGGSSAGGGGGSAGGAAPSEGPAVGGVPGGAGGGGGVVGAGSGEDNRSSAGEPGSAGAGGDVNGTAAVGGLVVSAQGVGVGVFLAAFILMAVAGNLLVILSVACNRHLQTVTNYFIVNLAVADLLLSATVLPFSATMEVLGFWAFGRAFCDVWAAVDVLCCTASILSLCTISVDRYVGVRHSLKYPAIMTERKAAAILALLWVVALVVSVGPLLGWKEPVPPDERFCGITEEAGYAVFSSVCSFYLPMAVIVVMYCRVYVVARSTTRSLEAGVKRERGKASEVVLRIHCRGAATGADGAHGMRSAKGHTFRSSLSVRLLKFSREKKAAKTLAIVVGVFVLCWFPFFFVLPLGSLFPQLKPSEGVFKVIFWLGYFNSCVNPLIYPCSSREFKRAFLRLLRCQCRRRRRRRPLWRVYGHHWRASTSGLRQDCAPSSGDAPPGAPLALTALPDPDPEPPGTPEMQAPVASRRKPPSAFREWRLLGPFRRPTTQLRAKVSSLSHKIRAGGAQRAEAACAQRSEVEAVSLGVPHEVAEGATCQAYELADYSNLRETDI
Briefly: Antagonist activity at alpha 1D adrenergic receptor (unknown origin) by luciferase reporter gene assay. The format is functional. In short, it runs like this:
(§2)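 Dual-luciferase reporter assay measuring antagonism at α1A, α1B and α1D adrenoceptor subtypes. IC50 values are means of three experiments.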

For a further test, the system named is LNCaP. Briefly: Cytotoxicity against human LNCAP cells assessed as growth inhibition after 24 hrs by CCK8 assay. The format is functional, cell-based. A digest of the protocol: as §1
For test [3], the target named is T2, Alpha-1B adrenergic receptor (Homo sapiens, UniProt P35368).
T2 sequence (P35368 whole entry): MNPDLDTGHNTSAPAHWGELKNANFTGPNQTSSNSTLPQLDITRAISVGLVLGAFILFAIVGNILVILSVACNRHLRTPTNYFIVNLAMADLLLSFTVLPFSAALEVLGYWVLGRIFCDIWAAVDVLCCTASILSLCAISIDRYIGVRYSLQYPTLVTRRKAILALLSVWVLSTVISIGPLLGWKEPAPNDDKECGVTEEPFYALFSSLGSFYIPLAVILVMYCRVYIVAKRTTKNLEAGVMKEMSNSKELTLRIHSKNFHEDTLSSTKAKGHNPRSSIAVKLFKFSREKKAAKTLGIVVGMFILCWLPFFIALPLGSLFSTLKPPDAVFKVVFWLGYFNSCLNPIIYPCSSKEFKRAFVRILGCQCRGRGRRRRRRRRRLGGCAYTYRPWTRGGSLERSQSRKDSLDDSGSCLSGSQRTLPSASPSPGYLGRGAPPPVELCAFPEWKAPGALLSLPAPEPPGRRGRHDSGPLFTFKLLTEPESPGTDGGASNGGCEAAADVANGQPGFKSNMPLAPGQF
Briefly: Antagonist activity at alpha 1B adrenergic receptor (unknown origin) by luciferase reporter gene assay. The format is functional. A digest of the protocol: as §2

The test system of a further test is PC-3. Put plainly: Cytotoxicity against human PC3 cells assessed as growth inhibition after 24 hrs by CCK8 assay. The class given is functional, cell-based. As to conditions: PC-3, 24 h. In short, it runs like this: as §1
Test [4] has as its system DU-145. Briefly: Cytotoxicity against human DU145 cells assessed as growth inhibition after 24 hrs by CCK8 assay. The class given is functional, cell-based. As to conditions: DU-145, 24 h. A digest of the protocol: as §1
The target in test [5] is T3, Alpha-1A adrenergic receptor (Homo sapiens, UniProt P35348).
T3 sequence (P35348 whole entry): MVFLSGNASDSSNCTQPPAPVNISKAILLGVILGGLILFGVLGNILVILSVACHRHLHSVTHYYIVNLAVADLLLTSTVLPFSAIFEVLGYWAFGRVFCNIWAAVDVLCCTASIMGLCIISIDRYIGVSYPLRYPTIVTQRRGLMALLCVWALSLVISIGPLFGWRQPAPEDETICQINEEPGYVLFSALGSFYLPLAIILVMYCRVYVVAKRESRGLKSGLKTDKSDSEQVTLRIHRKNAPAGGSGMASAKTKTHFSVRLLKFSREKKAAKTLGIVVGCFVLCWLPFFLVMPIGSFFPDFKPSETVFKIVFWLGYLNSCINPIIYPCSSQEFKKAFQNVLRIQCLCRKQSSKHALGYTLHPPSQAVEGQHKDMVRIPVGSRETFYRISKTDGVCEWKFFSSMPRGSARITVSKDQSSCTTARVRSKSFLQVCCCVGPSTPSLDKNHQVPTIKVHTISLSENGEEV
Put plainly: Antagonist activity at alpha 1A adrenergic receptor (unknown origin) by luciferase reporter gene assay. The class given is functional. In short, it runs like this:
as §2
For orientation: In a reporter assay the amount or activity of a reporter protein is the signal.

The test system of test [6] is DU-145. Briefly: Potency index, ratio of naftopidil IC50 to compound IC50 for human DU145 cells. The class given is functional.
The subject of test [7] is DU-145. Briefly: Cell cycle arrest in human DU145 cells assessed as accumulation at S phase at 8 uM after 24 hrs by propidium iodide staining based flow cytometry (reference value: 20.64%). The format is functional. (In general: Flow cytometry measures light scatter and fluorescence of single cells or particles in a stream.)
Test [8] concerns DU-145. Put plainly: Induction of apoptosis in human DU145 cells assessed as live cells at 8 uM after 24 hrs by Annexin V/propidium iodide staining based flow cytometry (reference value: 99.38%). The class given is functional.
Test [9] relates to DU-145. Briefly: Cell cycle arrest in human DU145 cells assessed as accumulation at G0/G1 phase at 8 uM after 24 hrs by propidium iodide staining based flow cytometry (reference value: 55.49%). The format is functional.
The subject of test [10] is DU-145. Briefly: Induction of apoptosis in human DU145 cells assessed as necrotic cells at 8 uM after 24 hrs by Annexin V/propidium iodide staining based flow cytometry (reference value: 0.33%). The class given is functional.
The test system of test [11] is DU-145. Briefly: Cell cycle arrest in human DU145 cells assessed as accumulation at G2/M phase at 8 uM after 24 hrs by propidium iodide staining based flow cytometry (reference value: 24.42%). The class given is functional.
For test [12], the system named is DU-145. Briefly: Induction of apoptosis in human DU145 cells assessed as late apoptotic cells at 8 uM after 24 hrs by Annexin V/propidium iodide staining based flow cytometry (reference value: 0.17%). The class given is functional.
Test [13] deals with DU-145. Briefly: Induction of apoptosis in human DU145 cells assessed as early apoptotic cells at 8 uM after 24 hrs by Annexin V/propidium iodide staining based flow cytometry (reference value: […]). The class given is functional.
For test [14], the system named is DU-145. Briefly: Induction of apoptosis in human DU145 cells assessed as late apoptotic cells at 6 uM after 24 hrs by Annexin V/propidium iodide staining based flow cytometry (reference value: 0.17%). The format is functional.
In test [15] the test system is DU-145. Briefly: Induction of apoptosis in human DU145 cells assessed as early apoptotic cells at 6 uM after 24 hrs by Annexin V/propidium iodide staining based flow cytometry (reference value: […]). The class given is functional.
Test [16] has as its system DU-145. Briefly: Cell cycle arrest in human DU145 cells assessed as accumulation at S phase at 6 uM after 24 hrs by propidium iodide staining based flow cytometry (reference value: 20.64%). The format is functional.
Test [17] concerns DU-145. Briefly: Induction of apoptosis in human DU145 cells assessed as necrotic cells at 6 uM after 24 hrs by Annexin V/propidium iodide staining based flow cytometry (reference value: 0.33%). The format is functional.
In test [18] the test system is DU-145. Briefly: Cell cycle arrest in human DU145 cells assessed as accumulation at G0/G1 phase at 6 uM after 24 hrs by propidium iodide staining based flow cytometry (reference value: 55.49%). The format is functional.
Test [19] relates to DU-145. Briefly: Cell cycle arrest in human DU145 cells assessed as accumulation at G2/M phase at 6 uM after 24 hrs by propidium iodide staining based flow cytometry (reference value: 24.42%). The format is functional.
Test [20] has as its system DU-145. Briefly: Induction of apoptosis in human DU145 cells assessed as live cells at 6 uM after 24 hrs by Annexin V/propidium iodide staining based flow cytometry (reference value: 99.38%). The class given is functional.

Structures are written as SMILES.

By IC50 is commonly meant the point on the concentration scale where inhibition reaches its midpoint. Regarding `Cc1cccc(N2CCN(CCc3ccc(COc4ccc5c(c4)CCCC5)cc3)CC2)c1.Cl.Cl`, the IC50 is over 50000 nM in test [1]; 826 nM in [2]; over 50000 nM in the test with LNCaP; 583 nM in test [3]; 56800 nM in the test on PC-3; 830 nM with DU-145 [4]. Also, in test [5], the midpoint of inhibition, the IC50, lay at 502 nM. Also, the “Ratio IC50” value with DU-145 [6] was 41.
With `COc1ccc(N2CCN(CCc3ccc(COc4ccc5c(c4)CCCC5)cc3)CC2)cc1.Cl.Cl`, the Activity worked out at 21.14% with DU-145 [7]; 99.4% in the test on DU-145 [8]; 56.91% in the test on DU-145 [9]; 0.34% in the test with DU-145 [10]; 23.04% in the test with DU-145 [11]; 0.12% in the test with DU-145 [12]. Also, the Activity in the test on DU-145 [13] amounted to 0.11%. Further, the IC50 in test [1] is over 50000 nM; in test [2], 736 nM; in the test on LNCaP, 46200 nM; in [3], 972 nM; in the test with PC-3, 76500 nM; in the test on DU-145 [4], 930 nM. In [5], this compound registered an IC50 of 57.6 nM. Also, in the test with DU-145 [6], the “Ratio IC50” value turned out to be 37.
As for `Cl.Cl.Fc1ccc(N2CCN(CCc3ccc(COc4ccc5c(c4)CCCC5)cc3)CC2)cc1`, the Activity in the test on DU-145 [14] came out at 0.1%; in the test on DU-145 [15] it was 0.05%; in the test with DU-145 [16], 20.42%; in the test on DU-145 [17], 0.28%; with DU-145 [18], 70.5%; in the test on DU-145 [19] it was 12.72%. Also, the Activity with DU-145 [20] was 99.5%. Besides, the IC50 in test [1] was over 50000 nM; in test [2] it was 103 nM; in the test on LNCaP, 48200 nM; in [3] it was 1120 nM; with PC-3, 57300 nM; with DU-145 [4], 900 nM. The compound further returned an IC50 in [5] of 1070 nM. For the same compound, in the test with DU-145 [6], the “Ratio IC50” value is listed as 38.
Regarding `c1ccc(N2CCN(CCc3ccc(COc4ccc5c(c4)CCCC5)cc3)CC2)cc1`, the IC50 in test [1] was over 50000 nM; with LNCaP it was 6530 nM; in the test with PC-3, over 50000 nM; in the test with DU-145 [4] it was over 50000 nM.
Regarding `Cc1ccccc1N1CCN(CCc2ccc(COc3ccc4c(c3)CCCC4)cc2)CC1`, the half-inhibitory concentration (IC50) in [1] is over 50000 nM; in the test on LNCaP, 32800 nM; in the test with PC-3 it was 25500 nM; with DU-145 [4], over 50000 nM.
`c1ccc(N2CCN(CCc3ccc(COc4ccc5c(c4)CCCC5)cc3)CC2)nc1`: the IC50 in test [1] came out at 49200 nM; in the test with LNCaP, 2920 nM; with PC-3, 29200 nM; in the test with DU-145 [4], 11200 nM.
For `Cl.Cl.Clc1cccc(N2CCN(CCc3ccc(COc4ccc5c(c4)CCCC5)cc3)CC2)c1`, the IC50 in [1] was over 50000 nM; in test [2] it was 287 nM; in the test on LNCaP, 17300 nM; in [3] it was 998 nM; in the test on PC-3 it was 46700 nM; in the test with DU-145 [4] it was 860 nM. For the same compound, half-maximal inhibition in test [5] (IC50) was put at 1210 nM. The “Ratio IC50” value in the test with DU-145 [6] worked out at 40.
On to `Cl.c1ccc(C2CCN(CCc3ccc(COc4ccc5c(c4)CCCC5)cc3)CC2)cc1`, for which the IC50 in [1] was over 50000 nM; in [2] it was 453 nM; in the test on LNCaP, 3940 nM; in [3], 673 nM; in the test on PC-3 it was 10500 nM; with DU-145 [4] it was 950 nM. The same compound had an IC50 in test [5] of 568 nM. For the same compound, the “Ratio IC50” value in the test with DU-145 [6] came to 36.
